A short description of test [1]: thallium flux activation in parental CHO cells, counter-screen for KCNQ1 potentiator project (AID 493006;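 active = duplicate-averaged activation above buffer control mean plus 5 SD of those controls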). The settings on record: parental CHO-K1 cells, FluxOR thallium flux, at 10 µM; stronger effect = higher value. Put shortly: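 Assay system: Untransfected host CHO-K1 cells with FluxOR thallium dye | Probe or stimulus: Potassium/thallium depolarization pulse | Schedule: Overnight 37 °C plating, 90 min RT dye, 20 min compound | Detection: Kinetic thallium-flux fluorescence | Read-out: Max-minus-min fluorescence over baseline, percent of buffer-to-R-L3 span | Benchmarks: Low control buffer, high control R-L3 activator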
(Counterscreens check selectivity or assay interference.)

For test [2], the target named is Potassium voltage-gated channel subfamily KQT member 1 (Homo sapiens) (UniProt P51787). Nature of the test: KCNQ1 potassium channel potentiators, confirmation, FluxOR thallium flux, CHO cells, duplicates (AID 493007;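 active = potentiation averaged over duplicate wells exceeding buffer-only control mean by more than 3 SD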;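 as to outcome: cells depolarized by a potassium plus thallium sulfate stimulus after compound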). The following applies: KCNQ1 cell line, FluxOR thallium flux fluorescence, at 10 µM; stronger effect = higher value, % of reference activator effect, buffer zero. Put shortly:
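Material: KCNQ1-expressing CHO cell line; Incubation: FluxOR dye loading 90 min, compound exposure 20 min, room temperature; Detection: FluxOR Tl+ flux fluorescence, 10 s baseline plus 110 s recording; Read-out: percent activation between buffer and R-L3 responses; Control set: buffer-only wells as 0% and R-L3 activator as 100%; Replication: duplicate wells per compound.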

Test [3] has as its target Potassium voltage-gated channel subfamily KQT member 2 (Rattus norvegicus) (UniProt O88943). Nature of the test: rat KCNQ2 channel potentiation, selectivity assay for KCNQ1 potentiator project, KCNQ2-CHO-K1 cells (AID 493009;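 active = mean duplicate potentiation above the buffer control mean plus 5 SD of buffer wells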;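 also: assay conditions were tuned for KCNQ1 rather than KCNQ2 modulators; signal is max minus min fluorescence divided by baseline after thallium stimulus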). The settings on record: FluxOR thallium flux fluorescence, at 10 µM; stronger effect = higher value, scaled: buffer 0, activator control 100.
Test [4] concerns the target Potassium voltage-gated channel subfamily KQT member 1 (Homo sapiens) (UniProt P51787). Nature of the test: KCNQ1 channel current potentiators, confirmation, orthogonal assay for KCNQ1 potentiator project, IonWorks patch clamp, KCNQ1-CHO cells (AID 493184).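 As to current potentiation: percent change of the same well's current before compound addition so 0% = no change.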 The following applies: automated patch clamp current, at 10 µM; stronger effect = higher value. The procedure, abridged: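 assay system = KCNQ1-expressing CHO cells | medium = external bath solution at pH 7.4 | probe or stimulus = 2,000 ms depolarization, -90 to +40 mV | compound dosing = 10 µM final, single point | measured by = automated voltage clamp, amphotericin B perforated patch | measure = percent current increase versus pre-compound level | replication = duplicates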
Background: The patch-clamp technique gives a direct electrical read-out from membranes.

Activity calls are given as the source filed them.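 The calls were made as follows, unless noted: active = current rise at least 3 SD above the untreated control mean in each of two repeat wells; inactive = the rest.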

Experimental findings from PubChem BioAssay are described below.

Potassium voltage-gated channel subfamily KQT member 2 (Rattus norvegicus), sequence (O88943 whole entry, looked up): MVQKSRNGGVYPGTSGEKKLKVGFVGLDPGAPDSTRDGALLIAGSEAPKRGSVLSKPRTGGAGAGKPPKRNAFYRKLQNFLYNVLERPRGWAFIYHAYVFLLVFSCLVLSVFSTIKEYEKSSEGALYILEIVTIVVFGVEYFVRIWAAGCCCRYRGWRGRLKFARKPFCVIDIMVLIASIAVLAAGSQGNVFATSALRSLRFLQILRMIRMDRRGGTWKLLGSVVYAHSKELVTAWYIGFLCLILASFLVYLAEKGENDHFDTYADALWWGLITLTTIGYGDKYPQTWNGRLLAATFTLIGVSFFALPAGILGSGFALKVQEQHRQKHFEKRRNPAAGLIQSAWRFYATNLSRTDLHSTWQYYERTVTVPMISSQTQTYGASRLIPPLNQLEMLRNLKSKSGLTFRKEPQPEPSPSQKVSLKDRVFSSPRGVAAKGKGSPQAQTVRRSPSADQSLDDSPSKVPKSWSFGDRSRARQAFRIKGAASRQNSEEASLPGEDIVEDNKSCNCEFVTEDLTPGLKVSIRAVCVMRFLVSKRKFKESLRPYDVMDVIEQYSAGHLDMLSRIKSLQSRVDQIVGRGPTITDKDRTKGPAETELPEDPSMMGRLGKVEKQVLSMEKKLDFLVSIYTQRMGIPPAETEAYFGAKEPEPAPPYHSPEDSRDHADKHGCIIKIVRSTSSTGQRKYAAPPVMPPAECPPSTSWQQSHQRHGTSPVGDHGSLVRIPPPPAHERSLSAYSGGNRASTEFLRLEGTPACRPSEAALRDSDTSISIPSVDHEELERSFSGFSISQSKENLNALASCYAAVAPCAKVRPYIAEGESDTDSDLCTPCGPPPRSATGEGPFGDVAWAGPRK
Potassium voltage-gated channel subfamily KQT member 1 (Homo sapiens), sequence (P51787 whole entry, looked up): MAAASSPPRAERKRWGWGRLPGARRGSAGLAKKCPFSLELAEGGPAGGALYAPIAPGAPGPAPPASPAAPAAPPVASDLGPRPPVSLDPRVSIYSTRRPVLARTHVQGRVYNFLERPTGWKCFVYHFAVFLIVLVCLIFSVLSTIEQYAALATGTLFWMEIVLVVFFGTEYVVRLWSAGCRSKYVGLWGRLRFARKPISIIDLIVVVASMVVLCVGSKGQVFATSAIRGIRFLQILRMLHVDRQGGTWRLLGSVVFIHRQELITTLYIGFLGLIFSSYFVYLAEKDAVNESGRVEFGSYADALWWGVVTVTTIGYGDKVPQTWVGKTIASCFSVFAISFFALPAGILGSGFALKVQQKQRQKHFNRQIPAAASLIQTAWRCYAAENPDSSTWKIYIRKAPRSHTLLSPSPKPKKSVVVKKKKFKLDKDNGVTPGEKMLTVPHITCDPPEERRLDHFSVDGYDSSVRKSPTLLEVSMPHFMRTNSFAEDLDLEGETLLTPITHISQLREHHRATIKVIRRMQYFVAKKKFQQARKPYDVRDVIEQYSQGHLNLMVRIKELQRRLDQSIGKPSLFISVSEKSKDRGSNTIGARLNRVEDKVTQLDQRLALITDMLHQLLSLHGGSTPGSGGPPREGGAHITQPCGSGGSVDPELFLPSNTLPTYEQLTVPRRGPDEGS

For `Cc1ccc(C2c3c(-c4ccccc4O)n[nH]c3C(=O)N2Cc2ccncc2)cc1` (stereo not given), the result in test [1], in test [2], in test [3] and in test [4] was inactive.
As to `Cn1nc(SCC(=O)O)sc1=S`, the result in test [1], in test [2], in test [3] and in test [4] was inactive.
Regarding `CC1Cc2cc(/C=C3/SC(=S)NC3=O)ccc2O1` (stereo not given), the result in test [1], in test [2] and in test [3] was inactive. Also, the current potentiation in test [4] is 24.4% (active).
Regarding `COc1ccc(NC(=O)C(=O)NNC(=O)C(C)Oc2ccc(Cl)cc2Cl)cc1` (stereo not given), in test [1], the activation is 481% (active). Moreover, the potentiation is 177% (active) in test [2] and 492% (active) in test [3]. Further, in test [4], the outcome was inactive.
In the case of `O=Cc1c(F)cccc1N1CCCC1`, the result in test [1], in test [2] and in test [4] was inactive. Also, in test [3], the potentiation was 150% (active).
Consider `NNc1nc2ccc(Cl)cc2s1`, for which the result in test [1], in test [2], in test [3] and in test [4] was inactive.
For `CC(C)(C)c1cc(C(=O)NNC(=O)c2ccc(C(F)(F)F)cc2)no1`, the outcome in test [1] and in test [4] was inactive. The results for the potentiation in test [2] and in test [3] were 32% (active) and 161% (active), respectively.
Regarding `COC(=O)C1C(=O)c2c([nH]c(C(=O)OCCSC)c2C)CC1C` (stereo not given), the outcome in test [1], in test [2], in test [3] and in test [4] was inactive.
`Cc1ccc(-c2csc(NC(=S)NC(=O)c3ccco3)n2)cc1`: the activation in test [1] is 180% (active). Moreover, the potentiation in test [2] was 71% (active); in test [3] it was 164% (active). In test [4], the outcome was inactive.
Consider `O=C(NC(=S)N1CCCC(C(F)(F)F)C1)c1ccc(F)cc1` (stereo not given), for which the activation in test [1] was 296% (active). Also, the results for the potentiation in test [2] and in test [3] were 66.5% (active) and 260% (active), respectively. For the same compound, the outcome in test [4] was inactive.
Regarding `CCn1c(O)c(N=NC2=NC(=O)CS2)c2ccccc21`, the result in test [1], in test [2] and in test [4] was inactive. Moreover, the potentiation in test [3] is 145% (active).
Consider `O=C(Nc1ccncc1)c1ccc([N+](=O)[O-])cc1Cl`, for which the outcome in test [1], in test [2], in test [3] and in test [4] was inactive.
Regarding `CC(Oc1ccccc1F)C(=O)/C=C/N(C)C` (stereo not given), the result in test [1], in test [2], in test [3] and in test [4] was inactive.
Regarding `CCC1=NN(C(=O)c2ccc(Br)cc2)C(O)(c2ccccc2)C1` (stereo not given), the result in test [1], in test [2], in test [3] and in test [4] was inactive.
In the case of `S=c1[nH]cc(Cc2ccccc2)s1`, in test [1], the activation was 205% (active). For the same compound, the potentiation in test [2] was 28.5% (active); in test [3] it was 216% (active). Also, the result in test [4] was inactive.
In the same order, the values of `Cc1ccc(N=Nc2ccc(O)c3ncccc23)cc1` are 185% (active), 52.5% (active), 229% (active) and “inactive”.
As to `Oc1[nH]c2ccc(Br)cc2c1N=NC(=S)Nc1ccc(F)cc1`, the result in test [1] and in test [4] was inactive. Further, the figures for the potentiation in test [2] and in test [3] were 43.5% (active) and 160% (active), respectively.
Turning to `C#CCOCCOCCOCCNc1nc(N2CCN(C(=O)C([C@@H](C)CC)n3cc(C(N)Cc4ccc(O)cc4)nn3)CC2)nc(N2CCN(C(=O)[C@H](CCC(=O)O)n3cc(C(N)CC(C)C)nn3)CC2)n1` (stereo not given in full), the outcome in test [1], in test [2], in test [3] and in test [4] was inactive.
`Cc1nn(-c2ccccc2)c2nc(C(Cl)(Cl)Cl)[nH]c(=O)c12`: in test [1], the activation was 145% (active). Moreover, the outcome in test [2], in test [3] and in test [4] was inactive.
With `CC(C)c1ccc(/C=N/n2c(COc3ccccc3)n[nH]c2=S)cc1`, the activation in test [1] is 190% (active). In addition, the potentiation in test [2] is 512% (active); in test [3], 503% (active). Also, the result in test [4] was inactive.
In the same order, the values of `O=c1cc(-c2ccccc2)nc2c(-c3ccccc3)c(C(F)(F)F)[nH]n12` are 626% (active), 282% (active), 591% (active) and “inactive”.
With `CCc1ccc2nc(N(CCCN(C)C)C(=O)c3ccc(S(=O)(=O)N4CCCc5ccccc54)cc3)sc2c1`, the outcome in test [1], in test [2], in test [3] and in test [4] was inactive.
As to `O=C1NC(=S)S/C1=C\c1ccc2ccccc2c1`, the activation in test [1] was 234% (active). Also, the potentiation in test [2] was 82% (active); in test [3], 218% (active). Further, in test [4], the result was inactive.
As to `CC(/C=N/NC(=O)c1cc(-c2cccs2)[nH]n1)=C\c1ccccc1`, the activation in test [1] was 184% (active). In addition, the potentiation in test [2] was 116% (active); in test [3], 250% (active). Also, in test [4], the result was inactive.
Turning to `CC(=O)c1c(N2CCCC2)[nH]c(-c2ccccc2)nc1=S`, the outcome in test [1], in test [2], in test [3] and in test [4] was inactive.
For the compound `CC(=O)Nc1cc(NC(C)=O)cc(C(=O)OC(C)C(=O)Nc2ccc(S(=O)(=O)N3CCCC3)cc2)c1` (stereo not given), the activation in test [1] was 224% (active). In addition, the potentiation in test [2] is 54% (active); in test [3] it was 216% (active). In test [4], the outcome was inactive.
Consider `COc1ccc(C(=O)NC(=S)NNC(=O)c2ccc3ccccc3n2)cc1`, for which the outcome in test [1] and in test [4] was inactive. In addition, the potentiation in test [2] was 26% (active); in test [3], 160% (active).
Take `S=c1nc(-c2ccccc2)[nH]c2ccc(Br)cc12`: the activation in test [1] is 578% (active). Also, the potentiation was 294% (active) in test [2] and 602% (active) in test [3]. Also, in test [4], the outcome was inactive.
On the same counts, the results for `O=C(NC(=S)Nc1ccccc1N1CCCC1)c1ccccc1Br` are 179% (active), 55% (active), 202% (active) and “inactive”.
On to `CC(C)(C)CC(C)(C)NC(=S)NC1CCN(Cc2ccccc2)CC1`, for which the result in test [1], in test [2], in test [3] and in test [4] was inactive.
